Measured values from ChEMBL document CHEMBL4673284, “Syntheses and anti-HIV and human cluster of differentiation 4 (CD4) down-modulating potencies of pyridine-fused cyclotriazadisulfonamide (CADA) compounds” (Bioorg Med Chem, 2020).

What was measured:
[1] = molecular target: T-cell surface glycoprotein CD4 (Homo sapiens, UniProt P01730); test: Binding affinity to signal peptide of human CD4-YFP expressed in CHO-K1 cells assessed down-modulation of CD4 surface expression incubated for 24 hrs by flow cytometry; type: cell-based
Procedure, shortened: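 CHO cells stably expressing human CD4 C-terminally fused to YFP were exposed 24 h at 37 °C to 1:5 serial dilutions, washed, fixed in 1% formaldehyde and analysed by flow cytometry (488 nm laser). YFP MFI, minus non-transfected background, was expressed as % of untreated controls. IC50 is the concentration giving 50% down-modulation. Mean ± SD, n = 3.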

[2] = Kinetic solubility of the compound in aqueous PBS buffer at H 7.4/2.5% DMSO incubated for 1 hr by nephelometry; type: physicochemical; details: aqueous PBS buffer with 2.5% DMSO, pH 7.4, read-out: Kinetic_solubility
Procedure, shortened: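 Compound from a 20 mM DMSO stock was diluted into PBS pH 7.4 at a constant 2.5% DMSO, then two-fold serially diluted in quadruplicate, with extra intermediate concentrations. Plates were shaken 2 min, held 1 h at 37 °C and shaken 3 min before nephelometry. Blank-subtracted scattering onset defined kinetic solubility.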

MT4 = test: Cytotoxicity against human MT-4 cells assessed as inhibition of cell viability incubated for 48 hrs by MTS/PES assay; type: cell-based; details: mt4, 48 h
Procedure, shortened: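 Cytotoxicity: 10^4 MT-4 cells/well in DMEM with 10% FBS and 10 mM HEPES were exposed to compounds 48 h at 37 °C. CC50 was derived from the drop in viability measured by MTS/PES.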

[3] = tested on: Human immunodeficiency virus 1; test: Antiviral activity against HIV-1 NL4-3 infected in human MT-4 cells assessed as inhibition of viral replication by measuring inhibition of cell viability preincubated with cells for 15 mins followed by viral infection and measured after 4 days by MTS/PES assay; type: functional, organism-based; details: Human immunodeficiency virus 1, NL4-3, MT4
Procedure, shortened: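 HIV-1 NL4.3 (30 pg/well) was then added at 37 °C. After 4 days, viability was read by MTS/PES (absorbance 490 and 700 nm) and the IC50 for viral replication was calculated. Mean ± SD, n = 2 or 3.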

[4] = Thermodynamic solubility of the compound in aqueous PBS buffer at pH 7.4 incubated for 72 hrs by shake flask method based UV-Vis absorption spectroscopy; type: physicochemical; details: read-out: Therm_solubility
Procedure, shortened: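 Shake-flask method: 3–5 mg compound in 5 mL PBS pH 7.4 was agitated 72 h, with excess solid checked at 24 and 48 h. The solution was then filtered and the filtrate quantified by UV-Vis standard addition with Beer–Lambert. ε came from five-concentration methanol calibrations at λmax, fitted by linear least squares.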

[5] = tested on: CD4 (surface expression down-modulation); test: Therapeutic index, ratio of CC50 for human MT-4 cells to IC50 for human CD4-YFP expressed in CHO-K1 cells assessed down-modulation of CD4 surface expression incubated for 24 hrs by flow cytometry; type: toxicity, cell-based; details: read-out: Ratio CC50/IC50

In the case of C=C1CN(S(=O)(=O)c2ccc(C)cc2)CCc2cc(OC)cc(n2)CCN(S(=O)(=O)c2ccc(C)cc2)C1.Cl, the IC50 [1] is reported as 1.88 µM, the solubility kinetic at 1 h [2] is reported as 64 µM and the CC50 (MT4) is reported as > 100 µM. It also gave an IC50 [3] of 12.6 µM and a solubility thermodynamic at 72 h [4] of 28 µM.
With C=C1CN(S(=O)(=O)c2ccc(C)cc2)CCc2cc(OCc3ccccc3)cc(n2)CCN(S(=O)(=O)c2ccc(C)cc2)C1 the IC50 [1] was 0.42 µM, the CC50 (MT4) was > 100 µM and the IC50 [3] was 2.18 µM.
With C=C1CN(S(=O)(=O)c2ccc(C)cc2)CCc2cc(OCC3CCCCC3)cc(n2)CCN(S(=O)(=O)c2ccc(C)cc2)C1.Cl the IC50 [1] was 0.13 µM, the solubility kinetic at 1 h [2] was 65 µM and the CC50 (MT4) was > 100 µM. The IC50 [3] was 0.93 µM.
For C=C1CN(S(=O)(=O)c2ccc(C)cc2)CCc2cc(-c3ccccc3)cc(n2)CCN(S(=O)(=O)c2ccc(C)cc2)C1.Cl, the IC50 [1] was 0.74 µM, the solubility kinetic at 1 h [2] was 61 µM and the CC50 (MT4) was > 100 µM. It also gave an IC50 [3] of 2.47 µM.
With Br.C=C1CN(S(=O)(=O)c2ccc(C)cc2)CCc2cc(O)cc(n2)CCN(S(=O)(=O)c2ccc(C)cc2)C1 the IC50 [1] was 9.3 µM, the CC50 (MT4) was > 100 µM and the IC50 [3] was > 50 µM. For the same molecule, the solubility thermodynamic at 72 h [4] was 27 µM.
In the case of C=C1CN(S(=O)(=O)c2ccc(C)cc2)CCc2cc(CCCC)cc(n2)CCN(S(=O)(=O)c2ccc(C)cc2)C1, the IC50 [1] is reported as 0.54 µM, the selectivity ratio at 24 h [5] is reported as > 100 and the CC50 (MT4) is reported as 65.8 µM. It also gave an IC50 [3] of 2.41 µM.
For C=C1CN(S(=O)(=O)c2ccc(C)cc2)CCc2cc(CC)cc(n2)CCN(S(=O)(=O)c2ccc(C)cc2)C1, the IC50 [1] was 0.86 µM, the CC50 (MT4) was > 100 µM and the IC50 [3] was 3.4 µM.
For C=C1CN(S(=O)(=O)c2ccc(C)cc2)CCc2cc(CCC)cc(n2)CCN(S(=O)(=O)c2ccc(C)cc2)C1.Cl, the IC50 [1] was 0.83 µM, the CC50 (MT4) was > 100 µM and the IC50 [3] was 2.81 µM. The solubility thermodynamic at 72 h [4] was 18 µM.
In the case of C=C1CN(S(=O)(=O)c2ccc(C)cc2)CCc2cc(OCC)cc(n2)CCN(S(=O)(=O)c2ccc(C)cc2)C1.Cl, the IC50 [1] is reported as 1.5 µM, the solubility kinetic at 1 h [2] is reported as 54 µM and the CC50 (MT4) is reported as > 100 µM. For the same molecule, the IC50 [3] was 10.4 µM.
With C=C1CN(S(=O)(=O)c2ccc(C)cc2)CCc2cccc(n2)CCN(S(=O)(=O)c2ccc(C)cc2)C1 the IC50 [1] was 2.81 µM, the CC50 (MT4) was > 100 µM and the IC50 [3] was > 50 µM.
With C=C1CN(S(=O)(=O)c2ccc(C)cc2)CCc2cc(C(C)(C)C)cc(n2)CCN(S(=O)(=O)c2ccc(C)cc2)C1.Cl the IC50 [1] was 0.95 µM, the CC50 (MT4) was > 100 µM and the IC50 [3] was 2.7 µM. For the same molecule, the solubility thermodynamic at 72 h [4] was 20 µM.
In the case of C=C1CN(S(=O)(=O)c2ccc(C)cc2)CCc2cc(C)cc(n2)CCN(S(=O)(=O)c2ccc(C)cc2)C1, the IC50 [1] is reported as 1.67 µM, the CC50 (MT4) is reported as > 100 µM and the IC50 [3] is reported as > 50 µM.
In the case of C=C1CN(S(=O)(=O)c2ccc(C)cc2)CCc2cc(CC(C)C)cc(n2)CCN(S(=O)(=O)c2ccc(C)cc2)C1.Cl, the IC50 [1] is reported as 0.66 µM, the selectivity ratio at 24 h [5] is reported as > 100 and the CC50 (MT4) is reported as 87.9 µM. It also gave an IC50 [3] of 2.3 µM and a solubility thermodynamic at 72 h [4] of 29 µM.
For C=C1CN(S(=O)(=O)c2ccc(N(C)C)cc2)CCc2cc(CC)cc(n2)CCN(S(=O)(=O)c2ccc(N(C)C)cc2)C1, the IC50 [1] was 0.22 µM, the CC50 (MT4) was > 100 µM and the IC50 [3] was 1.1 µM.
With C=C1CN(S(=O)(=O)c2ccc(C)cc2)CCCN(Cc2ccccc2)CCCN(S(=O)(=O)c2ccc(C)cc2)C1.Cl [CYCLOTRIAZADISULFONAMIDE HYDROCHLORIDE] the IC50 [1] was 0.33 µM, the solubility kinetic at 1 h [2] was 43 µM and the CC50 (MT4) was > 100 µM. The IC50 [3] was 1.68 µM and the solubility thermodynamic at 72 h [4] was 11 µM.
